ChEMBL document CHEMBL1132575 (J Med Chem, 1999)

Columns and labels:
[1] = molecular target: T1, 5-hydroxytryptamine receptor 1D (Homo sapiens, UniProt P28221); assay: Intrinsic activity for 5-hydroxytryptamine 1D receptor; type: functional
How it was run: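 Agonism measured as inhibition of forskolin-stimulated adenylyl cyclase in cell lines expressing the human 5-HT1D receptor.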

[2] = molecular target: T2, 5-hydroxytryptamine receptor 1A (Homo sapiens, UniProt P08908); assay: In vitro receptor binding affinity for cloned human 5-hydroxytryptamine 1A receptor
T2 sequence (P08908 whole entry): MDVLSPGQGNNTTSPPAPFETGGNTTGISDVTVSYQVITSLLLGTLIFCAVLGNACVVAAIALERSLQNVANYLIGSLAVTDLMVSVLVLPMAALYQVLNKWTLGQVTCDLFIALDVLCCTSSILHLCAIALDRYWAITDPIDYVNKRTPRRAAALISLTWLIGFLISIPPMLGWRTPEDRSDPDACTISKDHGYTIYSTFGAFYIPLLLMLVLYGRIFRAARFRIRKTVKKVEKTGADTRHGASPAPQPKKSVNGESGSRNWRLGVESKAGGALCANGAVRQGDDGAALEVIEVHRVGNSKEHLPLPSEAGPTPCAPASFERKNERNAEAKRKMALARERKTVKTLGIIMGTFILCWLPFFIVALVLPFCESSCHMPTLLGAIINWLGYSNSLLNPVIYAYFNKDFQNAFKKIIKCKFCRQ

[3] = molecular target: 5-hydroxytryptamine receptor 1B (Homo sapiens, UniProt P28222); assay: In vitro receptor binding affinity for cloned human 5-hydroxytryptamine 1B receptor
Sequence of 5-hydroxytryptamine receptor 1B (P28222 whole entry): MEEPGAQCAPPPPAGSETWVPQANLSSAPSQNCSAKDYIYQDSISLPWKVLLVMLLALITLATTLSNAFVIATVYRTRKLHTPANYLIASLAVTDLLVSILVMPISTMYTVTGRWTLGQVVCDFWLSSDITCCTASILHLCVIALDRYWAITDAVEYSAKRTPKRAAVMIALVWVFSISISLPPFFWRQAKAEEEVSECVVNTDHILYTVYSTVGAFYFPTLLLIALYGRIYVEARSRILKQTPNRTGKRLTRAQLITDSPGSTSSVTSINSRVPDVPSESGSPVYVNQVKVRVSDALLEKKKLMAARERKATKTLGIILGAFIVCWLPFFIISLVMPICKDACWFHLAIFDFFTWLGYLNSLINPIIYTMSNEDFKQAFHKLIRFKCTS

[4] = molecular target: T1, 5-hydroxytryptamine receptor 1D; assay: Ability to inhibit forskolin-stimulated adenylate cyclase in a cell line expressing human 5-hydroxytryptamine 1D receptor; type: functional
[5] = molecular target: T1, 5-hydroxytryptamine receptor 1D; assay: In vitro receptor binding affinity for cloned human 5-hydroxytryptamine 1D receptor
How it was run: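 Radioligand binding assay in cell lines expressing the human 5-HT1D receptor; affinity reported as Ki values. Further procedural detail is referenced to earlier work.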

T1 sequence (P28221 whole entry): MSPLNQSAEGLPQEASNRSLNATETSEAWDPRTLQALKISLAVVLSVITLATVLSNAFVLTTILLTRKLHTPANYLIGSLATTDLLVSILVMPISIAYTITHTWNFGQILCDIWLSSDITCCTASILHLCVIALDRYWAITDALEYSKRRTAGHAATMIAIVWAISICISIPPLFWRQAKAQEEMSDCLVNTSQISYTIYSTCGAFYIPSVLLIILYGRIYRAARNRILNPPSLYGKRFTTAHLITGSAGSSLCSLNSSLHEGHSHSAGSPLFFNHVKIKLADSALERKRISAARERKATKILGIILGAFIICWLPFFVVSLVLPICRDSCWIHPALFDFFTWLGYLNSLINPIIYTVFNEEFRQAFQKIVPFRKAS

SMILES	Ki [5]	also measured
CN(C)CCc1c[nH]c2ccc(Cn3cncn3)cc12	–	Emax [1]: 97%
CNCCc1c[nH]c2ccc(C(C)(C)C)cc12	0.45 nM	Ki [2]: 6.1 nM; Ki [3]: 1.9 nM; EC50 [4]: 0.22 nM; Emax [1]: 100%
CNS(=O)(=O)Cc1ccc2[nH]cc(CCN(C)C)c2c1	–	Emax [1]: 93%
CN[C@@H]1CCc2[nH]c3ccc(C(N)=O)cc3c2C1 [FROVATRIPTAN]	[…]	Ki [2]: 62 nM
CC(C)(C)c1ccc2[nH]cc(CCN)c2c1	0.6 nM	–
CNS(=O)(=O)CCc1ccc2[nH]cc(C3CCN(C)CC3)c2c1	2.3 nM	Ki [2]: 45 nM; Ki [3]: 3.3 nM; EC50 [4]: 1.6 nM; Emax [1]: 100%
CC(C)c1ccc2[nH]cc(CCN)c2c1	1.1 nM	–
CCc1ccc2[nH]cc(CCN)c2c1	3.7 nM	–
CN(C)CCc1c[nH]c2ccc(C(C)(C)C)cc12	0.44 nM	–
NCCc1c[nH]c2ccc(C3CCCCC3)cc12	3.4 nM	–
NCCc1c[nH]c2ccc(C3CCCC3)cc12	1.7 nM	–
CCCN(CCC)CCc1c[nH]c2ccc(C(C)(C)C)cc12	10.8 nM	–
Cc1ccc2[nH]cc(CCN)c2c1	6.4 nM	–
CCCNCCc1c[nH]c2ccc(C(C)(C)C)cc12	6.2 nM	–
